Activity calls are given as the source filed them. The rule behind the calls is not given here.
Experiments:
[1] = Selectivity index, ratio of IC50 for antiproliferative activity in HEK293T cells to IC50 for antiproliferative activity in human p53 (-/-) human HCT116 cells; assay type: toxicity, cell-based; settings: HEK293T cells versus p53 (-/-) HCT116 cells, read-out: Ratio IC50
[2] = Potency index, ratio of IC50 for antiproliferative activity in human MCF7 cells to IC50 for antiproliferative activity in human MDA-MB-231 cells; assay type: functional
[3] = Selectivity index, ratio of IC50 for antiproliferative activity in HEK293T cells to IC50 for antiproliferative activity in human p53 (+/+) human HCT116 cells; assay type: toxicity, cell-based; settings: HEK293T cells versus p53 (+/+) HCT116 cells, read-out: Ratio IC50
[4] = test system: MDA-MB-231; test: Induction of cell cycle arrest in human MDA-MB-231 cells at antiproliferative IC50 level by propidium iodide staining based flow cytometry; assay type: functional
[5] = test system: MDA-MB-231; test: Antiproliferative activity in human MDA-MB-231 cells incubated for 72 hrs by MTT assay; assay type: functional, cell-based; settings: MDA-MB-231, 72 h
Procedure, shortened: (§1)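 Cells grown in RPMI 1640 with 10% FBS, penicillin/streptomycin; seeded at 2 × 10⁵ cells/mL, allowed to adhere 24 h, then exposed 72 h to compounds diluted in medium from DMSO stocks. MTT added after medium change, 3 h, formazan dissolved in DMSO, absorbance at 570 nm. Triplicate wells, at least 3 independent experiments; IC50 by non-linear regression.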

[6] = Selectivity index, ratio of IC50 for antiproliferative activity in HEK293T cells to IC50 for antiproliferative activity in human MDA-MB-231 cells; assay type: toxicity, cell-based; settings: HEK293T cells versus MDA-MB-231 cells, read-out: Ratio IC50
Procedure, shortened: (§2)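 Ratio of HEK 293T IC50 to MDA-MB-231 IC50 from 72 h MTT assays.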

[7] = test system: HCT-116; test: Antiproliferative activity in p53 (+/+) human HCT116 cells incubated for 72 hrs by MTS assay; assay type: functional, cell-based; settings: HCT-116, 72 h
Procedure, shortened: (§3)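 HCT116 p53(+/+) or p53(−/−) seeded at 1 × 10⁵ cells/mL, adhered 24 h, then treated 72 h with compounds diluted from DMSO stocks. Viability by MTS (CellTiter96 AQueous) with absorbance at 490 nm. Duplicate wells, three independent experiments; IC50 by non-linear regression.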

[8] = Potency index, ratio of IC50 for antiproliferative activity in human p53 (-/-) human HCT116 cells to IC50 for antiproliferative activity in human MDA-MB-231 cells; assay type: functional
[9] = test system: MDA-MB-231; test: Induction of apoptosis in human MDA-MB-231 cells assessed as increase in caspase3/7 activity at antiproliferative IC50 level incubated for 48 hrs by Caspase-Glo 3/7 Assay; assay type: functional
[10] = test system: MCF7; test: Antiproliferative activity in human MCF7 cells incubated for 72 hrs by MTT assay; assay type: functional, cell-based; settings: MCF7, 72 h; procedure, shortened: as §1
[11] = […], ratio of IC50 for antiproliferative activity in HEK293T cells to IC50 for antiproliferative activity in human MDA-MB-231 cells; assay type: toxicity, cell-based; settings: HEK293T cells versus MDA-MB-231 cells, read-out: Ratio IC50; procedure, shortened: as §2
[12] = Potency index, ratio of IC50 for antiproliferative activity in human p53 (+/+) human HCT116 cells to IC50 for antiproliferative activity in human MDA-MB-231 cells; assay type: functional
[13] = Selectivity index, ratio of IC50 for antiproliferative activity in HEK293T cells to IC50 for antiproliferative activity in human MCF7 cells; assay type: toxicity, cell-based; settings: HEK293T cells versus MCF7 cells, read-out: Ratio IC50
Procedure, shortened: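 Ratio of HEK 293T IC50 to MCF-7 IC50 from 72 h MTT assays.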

[14] = test system: HCT-116; test: Antiproliferative activity in p53 (-/-) human HCT116 cells incubated for 72 hrs by MTS assay; assay type: functional, cell-based; settings: HCT-116, 72 h; procedure, shortened: as §3
[15] = test system: HEK-293T; test: Antiproliferative activity in human HEK293T cells incubated for 72 hrs by MTT assay; assay type: cell-based; procedure, shortened: as §1
[16] = test system: CCD-18Co; test: Cytotoxicity in human CCD-18Co cells assessed as reduction in cell viability at antiproliferative IC50 (for p53 (+/+) human HCT116 cells) incubated for 72 hrs by MTS assay; assay type: cell-based
Procedure, shortened: (§4)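 CCD-18Co colon fibroblasts grown in DMEM with 10% FBS, penicillin/streptomycin, Glutamax, NEAA. […] Viability by MTS, absorbance at 490 nm. Triplicate wells, at least 2 independent experiments; mean ± SEM.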

[17] = test system: HCT-116; test: Induction of cell cycle arrest in p53 (+/+) human HCT116 cells assessed as accumulation at G0/G1 phase at antiproliferative IC50 level incubated for 24 hrs by propidium iodide staining based flow cytometry (reference value: 31.87%); assay type: functional
[18] = Potency index, ratio of IC50 for antiproliferative activity in human p53 (-/-) human HCT116 cells to IC50 for antiproliferative activity in human p53 (+/+) human HCT116; assay type: functional
[19] = test system: HCT-116; test: Increase in p53 protein expression in p53 (+/+) human HCT116 cells at antiproliferative IC50 level incubated for 72 hrs by Western blot; assay type: functional, cell-based
Procedure, shortened: (§5)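 Lysed in NP-40 buffer, protein measured by Bradford, separated by 8%/14% SDS-PAGE, blotted to nitrocellulose. Probed overnight at 4 °C with anti-p53 (Pab-240) and anti-MDM2 (SMP-14), then HRP secondary with chemiluminescence. Ponceau S loading control, densitometry; two experiments.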

[20] = test system: HCT-116; test: Induction of cell cycle arrest in p53 (+/+) human HCT116 cells assessed as accumulation at G0/G1 phase at antiproliferative IC50 level incubated for 48 hrs by propidium iodide staining based flow cytometry (reference value: 50.48%); assay type: functional
[21] = test system: HCT-116; test: Induction of cell cycle arrest in p53 (+/+) human HCT116 cells assessed as accumulation at S phase at antiproliferative IC50 level incubated for 48 hrs by propidium iodide staining based flow cytometry (reference value: 22.67%); assay type: functional
[22] = test system: HCT-116; test: Induction of cell cycle arrest in p53 (+/+) human HCT116 cells assessed as accumulation at S phase at antiproliferative IC50 level incubated for 24 hrs by propidium iodide staining based flow cytometry (reference value: 38.3%); assay type: functional
[23] = test system: HCT-116; test: Induction of apoptosis in p53 (+/+) human HCT116 cells at 2 times antiproliferative IC50 level incubated for 72 hrs by Annexin-V and 7-AAD staining based flow cytometry; assay type: functional, cell-based
Procedure, shortened: (§6)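 Cells detached with Accutase and stained with Annexin V/7-AAD (Guava Nexin), 20 min at room temperature in the dark. Flow cytometry, ≥5000 events per sample; three independent experiments.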

[24] = test system: HCT-116; test: Reduction in MDM2 protein expression in p53 (+/+) human HCT116 cells at antiproliferative IC50 level incubated for 72 hrs by Western blot; assay type: functional, cell-based; procedure, shortened: as §5
[25] = test system: HCT-116; test: Induction of apoptosis in p53 (+/+) human HCT116 cells assessed as increase in early apoptotic cells level at antiproliferative IC50 level incubated for 72 hrs by Annexin-V and 7-AAD staining based flow cytometry; assay type: functional; procedure, shortened: as §6
[26] = biological target: Tumour suppressor p53/oncoprotein Mdm2 (Homo sapiens) (UniProt P04637+Q00987); test: Inhibition of p53/MDM2 interaction (unknown origin) transfected in p53 (-/-) human HCT116 cells at 10 uM incubated for 4 hrs by Venus-based bimolecular fluorescence complementation assay
Procedure, shortened: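 HCT116 p53(−/−) co-transfected with V1-p53/MDM2-V2 BiFC plasmids using Lipofectamine 2000. Medium replaced 4–6 h after transfection, then compound (final 5 and 10 µM), nutlin-3a, or matched DMSO added; transfection period 24 h. Venus fluorescence read by flow cytometry and normalized to DMSO (100%). Three experiments.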

[27] = test system: CCD-18Co; test: Cytotoxicity in human CCD-18Co cells assessed as reduction in cell viability at antiproliferative IC80 (for p53 (+/+) human HCT116 cells) incubated for 72 hrs by MTS assay; assay type: cell-based; procedure, shortened: as §4
[28] = test system: HCT-116; test: Induction of cell cycle arrest in p53 (+/+) human HCT116 cells assessed as accumulation at G2/M phase at antiproliferative IC50 level incubated for 48 hrs by propidium iodide staining based flow cytometry (reference value: 26.85%); assay type: functional
[29] = test system: HCT-116; test: Induction of cell cycle arrest in p53 (+/+) human HCT116 cells assessed as accumulation at G2/M phase at antiproliferative IC50 level incubated for 24 hrs by propidium iodide staining based flow cytometry (reference value: 25.85%); assay type: functional

Chain of Tumour suppressor p53/oncoprotein Mdm2 (Homo sapiens) (P04637 whole entry, looked up): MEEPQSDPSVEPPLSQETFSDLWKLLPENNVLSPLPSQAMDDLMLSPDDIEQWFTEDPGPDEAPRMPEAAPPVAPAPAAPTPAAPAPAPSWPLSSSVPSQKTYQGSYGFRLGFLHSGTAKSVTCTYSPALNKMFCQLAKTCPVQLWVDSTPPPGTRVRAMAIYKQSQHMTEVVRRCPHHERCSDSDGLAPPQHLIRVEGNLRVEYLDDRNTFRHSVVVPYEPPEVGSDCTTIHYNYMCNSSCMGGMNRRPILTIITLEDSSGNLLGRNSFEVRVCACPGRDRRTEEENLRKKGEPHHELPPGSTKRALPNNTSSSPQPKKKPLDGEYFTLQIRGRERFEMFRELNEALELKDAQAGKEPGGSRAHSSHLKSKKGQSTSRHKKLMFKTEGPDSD
Chain of Tumour suppressor p53/oncoprotein Mdm2 (Homo sapiens) (Q00987 whole entry, looked up): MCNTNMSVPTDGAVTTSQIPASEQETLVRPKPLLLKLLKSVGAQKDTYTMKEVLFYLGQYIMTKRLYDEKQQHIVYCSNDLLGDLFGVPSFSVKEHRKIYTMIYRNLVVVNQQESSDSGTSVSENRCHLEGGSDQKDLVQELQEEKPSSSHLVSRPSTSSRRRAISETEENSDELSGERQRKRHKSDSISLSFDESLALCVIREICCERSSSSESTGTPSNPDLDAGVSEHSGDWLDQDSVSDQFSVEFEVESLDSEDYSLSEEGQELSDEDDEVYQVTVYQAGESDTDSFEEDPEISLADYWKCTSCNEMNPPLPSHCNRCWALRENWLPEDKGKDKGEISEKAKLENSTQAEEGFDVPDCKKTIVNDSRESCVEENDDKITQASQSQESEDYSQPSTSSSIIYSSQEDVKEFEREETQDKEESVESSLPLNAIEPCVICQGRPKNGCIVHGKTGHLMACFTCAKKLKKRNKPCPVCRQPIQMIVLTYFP

Compound | selectivity ratio [1] | selectivity ratio [3] | IC50 [5] [µM] | IC50 [7] [µM] | IC50 [10] [µM] | selectivity ratio [11] | selectivity ratio [13] | IC50 [14] [µM] | IC50 [15] [µM] | Activity [16] | Activity [17] [%] | Activity [20] [%] | Activity [21] [%] | Activity [22] [%] | Activity [23] | fold change (FC) [25] | Activity [27] [%] | further results
O=C1Nc2ccc(Br)cc2C12N(c1ccccc1)N=C(c1ccccc1)N2c1ccccc1 (centres undefined) | 2.5 | 2.5 | 6.7 | 22.2 | 23 | ≥ 2.5 | 2.4 to 2.5 | 22.5 | 56.3 | – | – | – | – | – | – | – | – | Ratio IC50 [2]: >=2.4; Activity [4]: inactive; selectivity ratio [6]: ≥ 2.4; Ratio IC50 [8]: >=2.4; fold change (FC) [9]: 2.5; Ratio IC50 [12]: >=2.4
O=C1Nc2ccc(Br)cc2C12N(c1ccccc1Cl)N=C(c1cccc(Cl)c1)N2c1cccc(Cl)c1 (centres undefined) | < 2 | 1.5 | 7.6 | 13.9 | 9.5 | – | 2.3 | 17.7 | 21.4 | Non-Toxic | 34.54 | 65.49 | 33.41 | 42.61 | Dose-dependent effect | 2.8 | 40 | Ratio IC50 [18]: 1.3; Activity [19]: Active; Activity [24]: Active; inhibition [26]: Active
O=C1Nc2ccc(Cl)cc2C12N(c1ccccc1)N=C(c1ccccc1)N2c1cccc(Cl)c1 (centres undefined) | 2.5 to 5.6 | 2.5 to 5.6 | 8.9 | 16.3 | 9.8 | ≥ 2.5 | 2.5 to 10.2 | 17.9 | > 100 | Non-Toxic | 50.11 | 58 | 31.34 | 36.42 | Dose-dependent effect | 3.1 | 40 | Activity [28]: 13.65%; Activity [29]: 13.87%
